The source of these data is ChEMBL document CHEMBL3085645, “Design, synthesis and biological evaluation of phosphorodiamidate prodrugs of antiviral and anticancer nucleosides” (Eur J Med Chem, 2013).

What is called IC50 is the concentration needed to halve the response being measured. What is called EC50 is the concentration giving half of the maximal effect. For orientation: CC50 means the concentration at which the toxic effect on the cells reaches its halfway point.

One series relates to Caco-2. Description: Cytostatic activity against human Caco2 cells assessed as growth inhibition after 3 days by particle counting analysis. The class given is functional, cell-based. To be noted: Caco-2, 72 h. In a few lines: (§1)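 Tumor cells seeded and exposed to a range of compound concentrations. Cell number counted with a particle counter after 2 days (L1210, L1210/TK) or 3 days (CEM, CEM/TK, HeLa, HeLa TK, Caco-2, Colo-320).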

Series [1] concerns Human immunodeficiency virus 2. The series is described as follows: Antiviral activity against HIV2 ROD infected in human CEM cells assessed as virus-induced giant cell formation after 4 days by microscopic analysis. The class given is functional, organism-based. The conditions noted are these: Human immunodeficiency virus 2, ISOLATE ROD, CCRF-CEM, 96 h. In a few lines:
(§2)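 CEM cells (∼3 × 10^5 cells/cm3) infected with 100 CCID50/mL of HIV-1(IIIB) or HIV-2(ROD), seeded into wells with compound dilutions. Giant cell formation examined microscopically after 4 days at 37 °C.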

Series [2] relates to L1210. Description: Cytostatic activity against mouse L1210 cells assessed as growth inhibition after 2 days by particle counting analysis. The class given is functional, cell-based. The conditions noted are these: L1210, 48 h. In a few lines:
as §1

Series [3] concerns Human immunodeficiency virus 1. The series is described as follows: Antiviral activity against HIV1 3B infected in human CEM cells assessed as virus-induced giant cell formation after 4 days by microscopic analysis. The class given is functional, organism-based. To be noted: Human immunodeficiency virus 1, 3B, CCRF-CEM, 96 h. A digest of the protocol:
as §2

Series [4] relates to HeLa. The series is described as follows: Cytostatic activity against thymidine kinase-deficient human HeLa cells assessed as growth inhibition after 3 days by particle counting analysis. The conditions noted are these: 72 h. The class given is functional, cell-based. A digest of the protocol:
as §1

Another series relates to COLO 320. The series is described as follows: Cytostatic activity against human COLO320 cells assessed as growth inhibition after 3 days by particle counting analysis. The class given is functional, cell-based. The conditions noted are these: COLO 320, 72 h. A digest of the protocol:
as §1

Series [5] relates to HeLa. Description: Cytostatic activity against human HeLa cells assessed as growth inhibition after 3 days by particle counting analysis. The class given is functional, cell-based. The conditions noted are these: 72 h. A digest of the protocol: as §1
In series [6] the test system is L1210. The series is described as follows: Cytostatic activity against thymidine kinase-deficient mouse L1210 cells assessed as growth inhibition after 2 days by particle counting analysis. The class given is functional, cell-based. To be noted: L1210, 48 h. A digest of the protocol:
as §1

Series [7] concerns CCRF-CEM. Description: Cytostatic activity against thymidine kinase-deficient human CEM cells assessed as growth inhibition after 3 days by particle counting analysis. The conditions noted are these: 72 h. The class given is functional, cell-based. In a few lines:
as §1

Series [8] concerns CCRF-CEM. Description: Cytostatic activity against human CEM cells assessed as growth inhibition after 3 days by particle counting analysis. The conditions noted are these: 72 h. The class given is functional, cell-based. In a few lines:
as §1

A further series concerns MT4. The series is described as follows: Cytotoxicity against human MT4 cells assessed as cell viability by propidium iodide staining-based cell counting analysis. In a few lines: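 MT-4 cultures, untreated or treated, were counted on an automated cell counter. Total and dead cells were enumerated by propidium iodide-based assay.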
For the next series, the system named is Hepatitis C virus. Description: Antiviral activity against Hepatitis C virus genotype 1b infected in human HuH7 cells assessed as inhibition of viral replication. The class given is functional, organism-based, Hepacivirus hominis. To be noted: Huh-7, read-out: EC50.
The next series relates to Felid alphaherpesvirus 1. The series is described as follows: Antiviral activity against Feline herpesvirus infected in cat CRFK cells assessed as inhibition of virus-induced cytopathicity. The conditions noted are these: Felid alphaherpesvirus 1, CRFK. The class given is functional, organism-based. A general note: Protection from cytopathic effect is a common read-out in antiviral testing.

A short description of series [9]: Cytotoxicity against HEL cells. The class given is cell-based. To be noted: human.
The test system of series [10] is Human alphaherpesvirus 1. Description: Antiviral activity against Herpes simplex virus 1 KOS infected in HEL cells assessed as inhibition of virus-induced cytopathicity. The class given is functional, organism-based. The conditions noted are these: Human alphaherpesvirus 1, KOS.
Series [11] has as its system Human immunodeficiency virus 1. Description: Antiviral activity against HIV1 infected in human MT4 cells assessed as p24 production after 3 days. The conditions noted are these: Human immunodeficiency virus 1, MT4, 72 h.
Series [12] deals with Human alphaherpesvirus 1. Description: Antiviral activity against acyclovir-resistant thymidine kinase-deficient Herpes simplex virus 1 KOS infected in HEL cells assessed as inhibition of virus-induced cytopathicity. The class given is functional, organism-based. The conditions noted are these: Human alphaherpesvirus 1, KOS.
The test system of a further series is Human alphaherpesvirus 2. The series is described as follows: Antiviral activity against Herpes simplex virus 2 G infected in HEL cells assessed as inhibition of virus-induced cytopathicity. The class given is functional, organism-based. The conditions noted are these: Human alphaherpesvirus 2, strain G.
Series [13] deals with CCRF-CEM. The series is described as follows: Cytotoxicity against human CEM cells. The class given is cell-based.
Series [14] in a line: Chemical stability in d6 acetone/trizma buffer at 4.8 mg in absence of carboxypeptidase Y. The class given is physicochemical. A digest of the protocol:
(§3)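 Prodrug kept in d6-acetone plus Trizma buffer (pH 7.6) without carboxypeptidase Y; integrity followed by 31P NMR.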

Series [15] is described as follows: Prodrug conversion assessed as carboxypeptidase Y (unknown origin)-mediated (8S)-1-(2-amino-6-oxo-1,6-dihydro-9H-purin-9-yl)-8-methyl-6-oxido-2,5-dioxa-7-aza-6-phosphanonan-9-oate 6-oxide formation at 5 mg measured after 7.5 hrs by 31P-NMR analysis. The conditions noted are these: human. The class given is ADME. In a few lines:
(§4)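 Prodrug incubated with carboxypeptidase Y in d6-acetone/Trizma buffer (pH 7.6); conversion followed over time by 31P NMR.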

A short description of series [16]: Chemical stability in d6 acetone/trizma buffer at 5 mg in absence of carboxypeptidase Y. The class given is physicochemical. A digest of the protocol: as §3
Series [17] in a line: Prodrug conversion assessed as carboxypeptidase Y (unknown origin)-mediated metabolite formation lacking one ester moiety at 5 mg measured every 5 mins for 24 hrs by 31P-NMR analysis. The class given is ADME. To be noted: human. In a few lines:
as §4

The nature of series [18]: Prodrug conversion assessed as carboxypeptidase Y (unknown origin)-mediated (S)-2-((((2R,3S,4R,5R)-5-(5-amino-4-carbamoyl-1H-imidazol-1-yl)-3,4-dihydroxytetrahydrofuran-2-yl)methoxy)oxidophosphorylamino)propanoate formation at 4.8 mg measured after 24 hrs by 31P-NMR analysis. The class given is ADME. To be noted: human. In a few lines: as §4

Take `Cc1cn([C@H]2C=C[C@@H](COP(=O)(N[C@@H](C)C(=O)OCC(C)(C)C)N[C@@H](C)C(=O)OCC(C)(C)C)O2)c(=O)[nH]c1=O`: the IC50 with Caco-2 worked out at 174 µM; in the series with L1210 [2], 47 µM; in the series on HeLa [4] it was 53 µM; in the series on COLO 320, 30 µM; with HeLa [5] it was 110 µM; with L1210 [6], 23 µM. The half-maximal inhibitory concentration (IC50) in the series with CCRF-CEM [7] came out at 37 µM; in the series with CCRF-CEM [8], 96 µM. Besides, the EC50 in series [1] was found to be 0.14 µM; in series [3], 0.09 µM.
For `C[C@H](NP(=O)(N[C@@H](C)C(=O)OCC(C)(C)C)OCCOCn1cnc2c(=O)[nH]c(N)nc21)C(=O)OCC(C)(C)C`, in the series on MT4, the 50% cytotoxic concentration (CC50) came out at 82.8 µM. The EC50 in the series on Hepatitis C virus was greater than 100 µM; in the series with Felid alphaherpesvirus 1 it was greater than 100 µM; with Human alphaherpesvirus 1 [10], 33 µM; in [11] it was 4.07 µM; in the series on Human alphaherpesvirus 1 [12] it was 20 µM; with Human alphaherpesvirus 2 it was 40 µM. In series [9], this compound had an MCC greater than 100 µM.
On to `Nc1ccn([C@@H]2CS[C@H](CO)O2)c(=O)n1` [LAMIVUDINE], for which the 50% inhibitory concentration (IC50) with Caco-2, in the series with L1210 [2], in the series with HeLa [4], in the series with COLO 320, with HeLa [5] and in the series with L1210 [6] was greater than 250 µM in each case. Further, the IC50 with CCRF-CEM [7] and in the series with CCRF-CEM [8] was greater than 250 µM in each case. The concentration giving a half-maximal response (EC50) is 0.18 µM in [1] and 0.099 µM in [3]. In addition, the CC50 with CCRF-CEM [13] was greater than 250 µM.
With `C[C@H](NP(=O)(N[C@@H](C)C(=O)OCc1ccccc1)OCCOCn1cnc2c(=O)[nH]c(N)nc21)C(=O)OCc1ccccc1`, the Stability entry in series [14] and in series [16] was “Stable” in each case. In addition, in the series on MT4, the CC50 worked out at 34.9 µM. In addition, the EC50 in the series on Hepatitis C virus was greater than 100 µM; in the series with Felid alphaherpesvirus 1 it was greater than 100 µM; in the series on Human alphaherpesvirus 1 [10], 18 µM; in series [11], 2.01 µM; in the series on Human alphaherpesvirus 1 [12] it was 25 µM; with Human alphaherpesvirus 2 it was 16 µM. The MCC in series [9] is greater than 100 µM. For the same compound, the Drug metabolism entry in [15] and in [17] was “Active” throughout.
For `C[C@H](NP(=O)(N[C@@H](C)C(=O)OCC(C)(C)C)OC[C@H]1O[C@@H](n2cnc(C(N)=O)c2N)[C@H](O)[C@@H]1O)C(=O)OCC(C)(C)C`, the half-maximal effective concentration (EC50) in the series on Felid alphaherpesvirus 1, in the series on Human alphaherpesvirus 1 [10], with Human alphaherpesvirus 1 [12] and in the series on Human alphaherpesvirus 2 was greater than 100 µM in each case. In addition, the MCC in [9] is greater than 100 µM. Further, the IC50 in the series on L1210 [2], in the series with HeLa [4], with HeLa [5] and with CCRF-CEM [8] was greater than 250 µM each time. Besides, the Drug metabolism result in series [18] was “Not Active”.
Take `Cc1cn([C@H]2C=C[C@@H](COP(=O)(N[C@@H](C)C(=O)OCc3ccccc3)N[C@@H](C)C(=O)OCc3ccccc3)O2)c(=O)[nH]c1=O`: the concentration for half-maximal inhibition (IC50) was determined as 241 µM in the series with Caco-2; 8.9 µM in the series on L1210 [2]; 29 µM with HeLa [4]; 133 µM in the series on COLO 320; 116 µM with HeLa [5]; 7.4 µM in the series with L1210 [6]. The figures for the half-maximal inhibitory concentration (IC50) in the series with CCRF-CEM [7] and with CCRF-CEM [8] were 46 µM and 92 µM, respectively. The EC50 was determined as 0.096 µM in series [1] and 0.14 µM in series [3].
In the case of `C[C@H](NP(=O)(N[C@@H](C)C(=O)OCc1ccccc1)OC[C@H]1O[C@@H](n2ccc(N)nc2=O)CS1)C(=O)OCc1ccccc1`, the IC50 was 87 µM with Caco-2; 86 µM with L1210 [2]; 38 µM in the series on HeLa [4]; 85 µM in the series with COLO 320; 93 µM with HeLa [5]; 57 µM in the series on L1210 [6]. Besides, the figures for the IC50 with CCRF-CEM [7] and in the series with CCRF-CEM [8] were 106 µM and 116 µM, respectively. The EC50 in series [1] and in [3] was greater than 50 µM throughout.
For the compound `Nc1nc2c(ncn2COCCO)c(=O)[nH]1` [ACYCLOVIR], the CC50 in the series with MT4 was greater than 250 µM. Moreover, the EC50 was greater than 100 µM with Felid alphaherpesvirus 1, 0.23 µM in the series with Human alphaherpesvirus 1 [10], greater than 250 µM in series [11] and 23 µM with Human alphaherpesvirus 1 [12]. Moreover, the MCC in series [9] is greater than 100 µM.
Regarding `Cc1cn([C@H]2C=C[C@@H](CO)O2)c(=O)[nH]c1=O` [STAVUDINE], the IC50 with Caco-2 is greater than 250 µM; in the series with HeLa [4], greater than 250 µM; in the series with COLO 320, 159 µM; with HeLa [5], greater than 250 µM; in the series on L1210 [6], no less than 250 µM; with CCRF-CEM [7], greater than 250 µM. The figures for the concentration for a half-maximal effect (EC50) in [1] and in [3] were 0.58 µM and 0.39 µM, respectively.
